In assay [1] the target is Delta-type opioid receptor (Homo sapiens, UniProt P41143). Nature of the assay: Displacement of [3H]DADLE from human recombinant delta opioid receptor expressed in HEK cells after 60 mins. The format is cell-based, HEK293. On the technique in general: In a radioligand displacement assay an active substance lowers the binding of a labelled ligand.
Assay [2] concerns the target Kappa-type opioid receptor (Rattus norvegicus, UniProt P34975). The assay can be described thus: Displacement of [3H]U69593 from rat recombinant kappa opioid receptor expressed in CHO cells after 60 mins. The assay is classed as cell-based.
The target of a further assay is Mu-type opioid receptor (Homo sapiens, UniProt P35372). The assay can be described thus: Displacement of [3H]diprenorphine from human recombinant mu opioid receptor expressed in HEK cells after 60 mins. The format is cell-based, HEK293.
A short description of assay [3]: Selectivity ratio of Ki for human recombinant mu opioid receptor to Ki for rat recombinant kappa opioid receptor.
Assay [4] can be described thus: Selectivity ratio of Ki for human recombinant delta opioid receptor to Ki for rat recombinant kappa opioid receptor. A digest of the protocol: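 Ratio of DOR Ki to KOR Ki. […] Both assays in 50 mM Tris pH 7.4 at room temperature, eight concentrations.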
For assay [5], the species on record is Homo sapiens. Nature of the assay: Selectivity ratio of Ki for mu opioid receptor (unknown origin) to Ki for kappa opioid receptor (unknown origin). In outline: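 Ratio of two Ki values from radioligand displacement. KOR: rat recombinant receptor in CHO cells, [³H]U69593 (1 nM), 60 min. MOR: human recombinant receptor in HEK cells, [³H]diprenorphine (0.4 nM), 120 min. Both in 50 mM Tris pH 7.4 at room temperature with eight test concentrations. Ki is the mean ± SD of at least three experiments.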

The target in assay [6] is Kappa-type opioid receptor (Homo sapiens, UniProt P41145). Nature of the assay: Antagonist activity at kappa opioid receptor (unknown origin).
For assay [7], the species on record is Homo sapiens. The assay can be described thus: Selectivity ratio of Ki for delta opioid receptor (unknown origin) to Ki for kappa opioid receptor (unknown origin). A digest of the protocol:
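Ratio of two Ki values from radioligand displacement. KOR: rat recombinant receptor in CHO cells, [³H]U69593 (1 nM), 60 min. DOR: human recombinant receptor, [³H]DADLE (0.5 nM), 120 min. Both in 50 mM Tris pH 7.4 at room temperature with eight test concentrations. Ki is the mean ± SD of at least three independent experiments.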

Results on 6 compounds are retold here after ChEMBL document CHEMBL3396991 (Eur J Med Chem, 2015).

Kappa-type opioid receptor (Rattus norvegicus, UniProt P34975), sequence (P34975 whole entry): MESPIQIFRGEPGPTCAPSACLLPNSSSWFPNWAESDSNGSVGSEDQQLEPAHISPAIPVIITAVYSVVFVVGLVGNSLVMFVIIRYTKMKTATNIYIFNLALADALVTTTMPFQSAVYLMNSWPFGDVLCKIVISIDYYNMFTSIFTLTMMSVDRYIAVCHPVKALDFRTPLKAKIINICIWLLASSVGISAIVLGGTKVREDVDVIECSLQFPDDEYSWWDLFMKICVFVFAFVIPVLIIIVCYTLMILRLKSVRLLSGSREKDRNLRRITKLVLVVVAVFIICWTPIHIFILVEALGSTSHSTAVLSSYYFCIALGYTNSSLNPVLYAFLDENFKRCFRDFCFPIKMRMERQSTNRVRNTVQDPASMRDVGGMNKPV
Mu-type opioid receptor, sequence (P35372 whole entry): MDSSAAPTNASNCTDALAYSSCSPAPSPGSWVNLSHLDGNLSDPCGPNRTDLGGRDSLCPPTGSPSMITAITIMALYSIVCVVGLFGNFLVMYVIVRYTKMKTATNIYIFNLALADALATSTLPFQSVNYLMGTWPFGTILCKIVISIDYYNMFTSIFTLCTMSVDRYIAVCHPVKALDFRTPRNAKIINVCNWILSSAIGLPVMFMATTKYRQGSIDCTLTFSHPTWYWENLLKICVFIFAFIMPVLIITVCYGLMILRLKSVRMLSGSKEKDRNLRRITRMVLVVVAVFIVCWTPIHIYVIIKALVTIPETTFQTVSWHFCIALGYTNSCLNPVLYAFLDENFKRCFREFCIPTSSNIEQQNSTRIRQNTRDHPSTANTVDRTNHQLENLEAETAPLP
Delta-type opioid receptor, sequence (P41143 whole entry): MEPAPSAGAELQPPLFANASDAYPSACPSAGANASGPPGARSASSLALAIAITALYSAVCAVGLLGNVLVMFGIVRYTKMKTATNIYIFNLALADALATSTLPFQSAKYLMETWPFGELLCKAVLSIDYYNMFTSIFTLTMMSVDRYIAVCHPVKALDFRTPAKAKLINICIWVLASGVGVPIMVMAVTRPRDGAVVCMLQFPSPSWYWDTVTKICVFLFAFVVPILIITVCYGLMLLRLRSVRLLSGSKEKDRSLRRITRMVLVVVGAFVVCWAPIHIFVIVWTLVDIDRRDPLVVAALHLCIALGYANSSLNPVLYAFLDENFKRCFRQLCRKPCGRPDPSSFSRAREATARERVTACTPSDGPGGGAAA
Kappa-type opioid receptor (Homo sapiens, UniProt P41145), sequence (P41145 whole entry): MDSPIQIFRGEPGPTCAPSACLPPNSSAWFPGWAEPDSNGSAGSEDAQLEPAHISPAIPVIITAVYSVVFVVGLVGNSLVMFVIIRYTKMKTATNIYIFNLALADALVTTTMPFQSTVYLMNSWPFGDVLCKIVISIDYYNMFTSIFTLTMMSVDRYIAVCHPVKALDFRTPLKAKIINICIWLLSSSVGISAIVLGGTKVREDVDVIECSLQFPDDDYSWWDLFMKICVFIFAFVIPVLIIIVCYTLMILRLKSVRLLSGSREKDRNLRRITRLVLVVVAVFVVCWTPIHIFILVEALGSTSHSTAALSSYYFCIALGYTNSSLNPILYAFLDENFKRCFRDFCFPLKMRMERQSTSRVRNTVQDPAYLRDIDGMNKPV

What is called Ki is the equilibrium dissociation constant of an inhibitor or competing ligand from its target. For `CC(C)[C@@H](CN1CC[C@@](C)(c2cccc(O)c2)[C@@H](C)C1)NC(=O)[C@H]1Cc2ccc(O)cc2CN1CCCF`, the Ki in assay [1] is 254 nM; in assay [2], 1.62 nM; at Mu-type opioid receptor, 19.6 nM. The values for the Ratio Ki in assay [3] and in assay [4] were 12.2 and 159, respectively.

On to `CC(C)[C@@H](CN1CC[C@@](C)(c2cccc(O)c2)[C@@H](C)C1)NC(=O)[C@H]1Cc2ccc(OCCCF)cc2CN1`, for which the Ki in assay [1] was 72.9 nM; in assay [2], 8.19 nM; at Mu-type opioid receptor, 57.5 nM. The Ratio Ki in assay [3] stood at 7; in assay [4], 8.9.

As for `CC(C)[C@@H](CN1CC[C@@](C)(c2cccc(O)c2)[C@@H](C)C1)NC(=O)[C@H]1Cc2ccc(OCCF)cc2CN1`, the Ki in assay [1] came out at 81.3 nM; in assay [2], 24 nM; at Mu-type opioid receptor, 63.1 nM. For the same compound, the Ratio Ki in assay [3] amounted to 2.6; in assay [4], 3.4.

As for `CC(C)[C@@H](CN1CC[C@@](C)(c2cccc(O)c2)[C@@H](C)C1)NC(=O)[C@H]1Cc2ccc(O)cc2CN1CCF`, the Ki in assay [1] turned out to be 72.8 nM; in assay [2], 5.51 nM; at Mu-type opioid receptor it was 13.2 nM. Also, the Ratio Ki was 2.4 in assay [3] and 13.2 in assay [4].

Consider `CC(C)[C@@H](CN1CC[C@@](C)(c2cccc(O)c2)[C@@H](C)C1)NC(=O)[C@H]1Cc2ccc(O)cc2CN1` [JDTIC], for which the Ki in assay [2] came to 0.32 nM.

Turning to `Cc1cc(C)cc([C@@H]2CCCN2Cc2ccc(Oc3ccc(C(N)=O)cc3F)cc2)c1` [ATICAPRANT], the Ratio Ki in the assay filed under Homo sapiens [5] is 30; in the assay filed under Homo sapiens [7], 194. In assay [6], the Ki was 0.8 nM.
